Experimental findings from ChEMBL document CHEMBL4334471, “Discovery of 1,8-disubstituted-[1,2,3]triazolo[4,5-c]quinoline derivatives as a new class of Hippo signaling pathway inhibitors” (Bioorg Med Chem Lett, 2019) are described below.

Active and inactive are the calls of the source. The calls are words filed in the database; no cut-off is given here.

By IC50 is commonly meant the concentration needed to halve the response being measured.

For assay [1], the target named is Transcriptional coactivator YAP1 (Homo sapiens) (UniProt P46937). Description: Induction of YAP nuclear translocation in human A549 cells at 10 uM incubated for 8 hrs by immunofluorescence based confocal microscopy. Format: cell-based. Put shortly:
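A549-CTGF reporter cells were treated for 8 h at 10 µM, with 0.1% DMSO as vehicle control. Cells were then fixed, permeabilized and probed with anti-YAP antibody. DAPI stained the nuclei, and YAP localization was imaged by immunofluorescence.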

Assay [2] addresses CDK9/cyclin T1 (Homo sapiens) (UniProt O60563+P50750). Kind of assay: Inhibition of recombinant full length human CDK9/cyclinT1 assessed as residual activity at 10 uM using KTFCGTPEYLAPE as substrate incubated for 40 mins in presence of [gamma-33ATP] by scintillation counting based radiometry assay relative to control. Format: protein-complex assay.
Assay [3] deals with Serine/threonine-protein kinase PLK3 (Homo sapiens) (UniProt Q9H4B4). Description: Inhibition of recombinant human Plk3 (19 to 301 residues) assessed as residual activity at 10 uM using casein as substrate incubated for 40 mins in presence of [gamma33P]ATP by scintillation counting based radiometry assay relative to control.
The target in assay [4] is Serine/threonine-protein kinase 3 (Homo sapiens, UniProt Q13188). Description: Inhibition of recombinant human MST2 (2 to end residues) assessed as residual activity using myelin basic protein as substrate measured after 40 mins in presence of [gamma33P]ATP by scintillation counting based radiometry assay.
Assay [5] deals with Serine/threonine-protein kinase N2 (Homo sapiens) (UniProt Q16513). Kind of assay: Inhibition of recombinant human PRK2 (501 to end residues) assessed as residual activity at 10 uM using AKRRRLSSLRA as substrate incubated for 40 mins in presence of [gamma33P]ATP by scintillation counting based radiometry assay relative to control.
Assay [6] has as its target Cyclin-dependent kinase-like 3 (Homo sapiens) (UniProt Q8IVW4). Kind of assay: Inhibition of recombinant full length human CDKL3 assessed as residual activity at 10 uM using RRRFRPASPLRGPPK as substrate incubated for 120 mins in presence of [gamma-33ATP] by scintillation counting based radiometry assay relative to control.
The target in assay [7] is Ephrin type-A receptor 8 (Homo sapiens) (UniProt P29322). Kind of assay: Inhibition of recombinant human EphA8 (615 to 911 residues) assessed as residual activity at 10 uM using KTFCGTPEYLAPEVRREPRILSEEEQEMFRDFDYIADWC as substrate at 40 mins in presence of [gamma-33ATP] by scintillation counting based radiometry assay relative to control.
Assay [8] concerns the target Citron Rho-interacting kinase (Homo sapiens) (UniProt O14578). Description: Inhibition of recombinant human CRIK assessed as residual activity at 10 uM KKLRRTLSVA as substrate incubated 120 mins in presence of [gamma-33ATP] by scintillation counting based radiometry assay relative to control.
Assay [9] concerns the target Receptor tyrosine-protein kinase erbB-4 (Homo sapiens) (UniProt Q15303). Kind of assay: Inhibition of recombinant human ERBB4 (706 to 991 residues) assessed as residual activity at 10 uM using poly(Glu, Tyr) 4:1 as substrate at 40 mins in presence of [gamma-33ATP] by scintillation counting based radiometry assay relative to control.
For assay [10], the target named is Leucine-rich repeat serine/threonine-protein kinase 2 (Homo sapiens) (UniProt Q5S007). Kind of assay: Inhibition of recombinant human LRRK2 (970 to end residues) assessed as residual activity at 10 uM using RLGRDKYKTLRQI as substrate after 40 mins in presence of [gamma-33ATP] by scintillation counting based radiometry assay relative to control.
Assay [11] deals with Mitogen-activated protein kinase kinase kinase 20 (Homo sapiens) (UniProt Q9NYL2). Kind of assay: Inhibition of recombinant full-length human ZAK assessed as residual activity at 10 uM using MBP as substrate incubated for 40 mins in presence of [gamma33P]ATP by scintillation counting based radiometry assay relative to control.
Assay [12] addresses Calcium/calmodulin-dependent protein kinase type II subunit gamma (Homo sapiens) (UniProt Q13555). Kind of assay: Inhibition of recombinant human CaMK2gamma (1 to 330 residues) assessed as residual activity at 10 uM using […] incubated for 40 mins in presence of [gamma-33ATP] by scintillation counting based radiometry assay relative to control.
Assay [13] deals with Bone morphogenetic protein receptor type-1B (Homo sapiens) (UniProt O00238). Description: Inhibition of human ALK6 (148 to end residues) assessed as residual activity at 10 uM using casein as substrate incubated for 40 mins in presence of [gamma-33ATP] by scintillation counting based radiometry assay relative to control.
For assay [14], the target named is Tribbles homolog 2 (Homo sapiens) (UniProt Q92519). Description: Inhibition of recombinant full-length human TRB2 assessed as residual activity at 10 uM using RRRFRPASPLRGPPK as substrate incubated for 120 mins in presence of [gamma33P]ATP by scintillation counting based radiometry assay relative to control.
Assay [15] deals with Casein kinase 2 (Homo sapiens) (UniProt P67870+P68400+P19784+Q8NEV1). Description: Inhibition of recombinant human CK2 assessed as residual activity at 10 uM in presence of [gamma-33ATP] by scintillation counting based radiometry assay relative to control. Format: protein assay.
The species named for assay [16] is Homo sapiens. Description: Inhibition of recombinant human FLT4 V1128L/H1146R mutant (800 to end residues) assessed as residual activity at 10 uM using GGEEEEYFELVKKKK as substrate at 40 mins in presence of [gamma-33ATP] by scintillation counting based radiometry assay relative to control.
Assay [17] deals with Serine/threonine-protein kinase tousled-like 1 (Homo sapiens) (UniProt Q9UKI8). Description: Inhibition of recombinant full-length human TLK1 assessed as residual activity at 10 uM using casein as substrate incubated for 40 mins in presence of [gamma33P]ATP by scintillation counting based radiometry assay relative to control.
In assay [18] the target is Mitogen-activated protein kinase 8 (Homo sapiens) (UniProt P45983). Description: Inhibition of human JNK1alpha1 assessed as residual activity at 10 uM using ATF2 as substrate after 40 mins by [gamma-33ATP] radiometric assay relative to control.
In assay [19] the target is G protein-coupled receptor kinase 3 (Homo sapiens) (UniProt P35626). Kind of assay: Inhibition of recombinant full length human GRK3 assessed as residual activity at 10 uM using casein as substrate at 40 mins in presence of [gamma-33ATP] by scintillation counting based radiometry assay relative to control.
For assay [20], the system named is RAC-beta serine/threonine-protein kinase (Homo sapiens), P31751 [S474D]. Kind of assay: Inhibition of recombinant human PKBbeta S474D mutant (120 to end residues) assessed as residual activity at 10 uM using GRPRTSSFAEGKK as substrate incubated for 40 mins in presence of [gamma33P]ATP by scintillation counting based radiometry assay relative to control.
For assay [21], the target named is Serine/threonine-protein kinase Nek6 (Homo sapiens) (UniProt Q9HC98). Kind of assay: Inhibition of recombinant human NEK6 (2 to end residues) assessed as residual activity at 10 uM using FLAKSFGSPNRAYKK as substrate measured after 40 mins in presence of [gamma33P]ATP by scintillation counting based radiometry assay relative to control.
Sequence of Serine/threonine-protein kinase Nek6 (Homo sapiens) (Q9HC98 whole entry): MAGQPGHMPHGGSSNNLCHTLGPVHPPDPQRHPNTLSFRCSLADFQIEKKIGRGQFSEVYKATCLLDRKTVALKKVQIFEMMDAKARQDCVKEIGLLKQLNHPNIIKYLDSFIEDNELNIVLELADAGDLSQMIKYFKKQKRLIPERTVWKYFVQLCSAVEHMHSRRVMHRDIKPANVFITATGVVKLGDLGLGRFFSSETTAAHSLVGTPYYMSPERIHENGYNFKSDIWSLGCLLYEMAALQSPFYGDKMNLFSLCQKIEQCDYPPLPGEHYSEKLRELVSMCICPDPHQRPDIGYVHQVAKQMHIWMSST

Sequence of Mitogen-activated protein kinase kinase kinase 20 (Homo sapiens) (Q9NYL2 2-800 limits assumed): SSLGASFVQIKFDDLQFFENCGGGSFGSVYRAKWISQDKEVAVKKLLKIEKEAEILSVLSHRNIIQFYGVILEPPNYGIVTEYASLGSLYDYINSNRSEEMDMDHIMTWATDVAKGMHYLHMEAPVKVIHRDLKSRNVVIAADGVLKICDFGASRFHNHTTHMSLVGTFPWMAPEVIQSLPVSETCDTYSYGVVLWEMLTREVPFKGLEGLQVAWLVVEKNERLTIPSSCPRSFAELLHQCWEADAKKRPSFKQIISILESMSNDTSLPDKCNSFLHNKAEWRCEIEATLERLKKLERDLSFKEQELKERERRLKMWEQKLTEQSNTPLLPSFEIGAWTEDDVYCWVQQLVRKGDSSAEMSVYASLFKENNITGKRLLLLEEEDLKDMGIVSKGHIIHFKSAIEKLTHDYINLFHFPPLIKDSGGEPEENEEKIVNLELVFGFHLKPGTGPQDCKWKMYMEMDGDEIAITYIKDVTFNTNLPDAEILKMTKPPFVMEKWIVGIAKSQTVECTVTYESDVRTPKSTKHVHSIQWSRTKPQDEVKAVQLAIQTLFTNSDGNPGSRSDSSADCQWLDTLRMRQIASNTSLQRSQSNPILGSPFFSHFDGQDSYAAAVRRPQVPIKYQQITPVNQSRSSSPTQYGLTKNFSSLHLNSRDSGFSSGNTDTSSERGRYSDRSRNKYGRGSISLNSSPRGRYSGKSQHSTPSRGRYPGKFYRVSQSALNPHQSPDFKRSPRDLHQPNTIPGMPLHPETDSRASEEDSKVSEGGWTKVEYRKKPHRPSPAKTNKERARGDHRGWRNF
Sequence of Transcriptional coactivator YAP1 (Homo sapiens) (P46937 whole entry): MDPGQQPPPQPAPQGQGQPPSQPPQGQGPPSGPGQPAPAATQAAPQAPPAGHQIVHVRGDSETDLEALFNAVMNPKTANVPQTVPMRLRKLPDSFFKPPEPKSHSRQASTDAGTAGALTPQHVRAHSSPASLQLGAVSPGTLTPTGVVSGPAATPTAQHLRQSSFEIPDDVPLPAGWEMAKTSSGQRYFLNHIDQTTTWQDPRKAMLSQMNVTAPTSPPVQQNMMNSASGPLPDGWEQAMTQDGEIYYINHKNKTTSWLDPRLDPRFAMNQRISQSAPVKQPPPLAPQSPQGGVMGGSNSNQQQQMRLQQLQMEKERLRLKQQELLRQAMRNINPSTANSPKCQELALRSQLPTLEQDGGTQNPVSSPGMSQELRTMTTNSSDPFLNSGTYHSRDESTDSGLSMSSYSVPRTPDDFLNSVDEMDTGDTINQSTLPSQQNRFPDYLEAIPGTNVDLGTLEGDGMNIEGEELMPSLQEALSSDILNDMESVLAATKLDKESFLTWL
Sequence of Serine/threonine-protein kinase 3 (Q13188 whole entry): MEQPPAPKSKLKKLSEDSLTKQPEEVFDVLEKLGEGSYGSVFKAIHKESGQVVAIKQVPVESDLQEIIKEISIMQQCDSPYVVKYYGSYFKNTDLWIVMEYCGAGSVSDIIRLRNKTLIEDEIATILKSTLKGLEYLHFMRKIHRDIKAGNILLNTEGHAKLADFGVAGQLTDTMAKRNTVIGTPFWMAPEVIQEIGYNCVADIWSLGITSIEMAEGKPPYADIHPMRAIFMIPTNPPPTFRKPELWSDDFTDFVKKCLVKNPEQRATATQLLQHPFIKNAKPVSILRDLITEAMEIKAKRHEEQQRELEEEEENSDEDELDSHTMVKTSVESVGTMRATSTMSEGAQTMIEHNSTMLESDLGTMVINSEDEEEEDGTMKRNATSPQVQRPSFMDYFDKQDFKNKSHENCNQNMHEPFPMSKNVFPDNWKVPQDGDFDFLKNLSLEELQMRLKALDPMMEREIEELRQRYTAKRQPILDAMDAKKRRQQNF
Sequence of Mitogen-activated protein kinase 8 (Homo sapiens) (P45983 whole entry): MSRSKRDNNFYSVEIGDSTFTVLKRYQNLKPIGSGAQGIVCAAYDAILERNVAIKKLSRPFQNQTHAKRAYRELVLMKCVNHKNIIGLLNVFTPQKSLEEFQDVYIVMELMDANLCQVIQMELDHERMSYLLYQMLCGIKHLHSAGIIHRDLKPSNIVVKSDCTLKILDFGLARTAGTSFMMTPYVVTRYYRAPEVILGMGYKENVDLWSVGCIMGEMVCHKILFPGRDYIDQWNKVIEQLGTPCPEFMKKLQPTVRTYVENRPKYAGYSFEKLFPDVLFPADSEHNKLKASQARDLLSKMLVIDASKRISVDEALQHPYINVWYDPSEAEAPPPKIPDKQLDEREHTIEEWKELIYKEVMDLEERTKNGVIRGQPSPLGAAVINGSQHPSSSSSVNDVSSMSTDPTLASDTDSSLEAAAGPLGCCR
Sequence of Serine/threonine-protein kinase PLK3 (Homo sapiens) (Q9H4B4 whole entry, looked up, the tested form may be a part): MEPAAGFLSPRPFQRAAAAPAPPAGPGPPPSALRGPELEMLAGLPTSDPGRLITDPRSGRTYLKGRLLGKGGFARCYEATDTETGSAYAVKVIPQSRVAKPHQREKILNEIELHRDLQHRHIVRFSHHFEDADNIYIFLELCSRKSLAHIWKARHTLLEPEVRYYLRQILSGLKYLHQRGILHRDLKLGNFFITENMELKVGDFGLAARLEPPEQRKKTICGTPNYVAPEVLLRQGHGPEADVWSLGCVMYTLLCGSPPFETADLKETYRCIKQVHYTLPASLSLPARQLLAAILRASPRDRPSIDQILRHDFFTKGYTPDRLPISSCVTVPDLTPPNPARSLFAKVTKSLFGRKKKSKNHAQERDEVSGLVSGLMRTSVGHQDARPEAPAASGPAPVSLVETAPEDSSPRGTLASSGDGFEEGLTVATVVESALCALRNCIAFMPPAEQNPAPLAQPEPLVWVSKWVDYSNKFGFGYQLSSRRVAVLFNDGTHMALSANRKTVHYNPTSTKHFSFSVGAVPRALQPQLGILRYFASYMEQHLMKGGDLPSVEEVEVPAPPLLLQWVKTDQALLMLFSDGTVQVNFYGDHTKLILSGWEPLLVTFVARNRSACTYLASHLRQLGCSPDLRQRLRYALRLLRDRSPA
Sequence of Tribbles homolog 2 (Homo sapiens) (Q92519 whole entry): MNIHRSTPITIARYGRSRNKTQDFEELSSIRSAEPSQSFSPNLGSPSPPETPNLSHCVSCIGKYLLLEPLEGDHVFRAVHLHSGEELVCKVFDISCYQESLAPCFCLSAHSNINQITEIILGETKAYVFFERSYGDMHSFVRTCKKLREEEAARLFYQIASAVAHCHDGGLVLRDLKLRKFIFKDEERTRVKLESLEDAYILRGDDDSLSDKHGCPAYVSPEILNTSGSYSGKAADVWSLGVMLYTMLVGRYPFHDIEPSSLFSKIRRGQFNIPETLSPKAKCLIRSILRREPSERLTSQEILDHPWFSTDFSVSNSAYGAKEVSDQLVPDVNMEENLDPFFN
Sequence of Serine/threonine-protein kinase tousled-like 1 (Homo sapiens) (Q9UKI8 whole entry): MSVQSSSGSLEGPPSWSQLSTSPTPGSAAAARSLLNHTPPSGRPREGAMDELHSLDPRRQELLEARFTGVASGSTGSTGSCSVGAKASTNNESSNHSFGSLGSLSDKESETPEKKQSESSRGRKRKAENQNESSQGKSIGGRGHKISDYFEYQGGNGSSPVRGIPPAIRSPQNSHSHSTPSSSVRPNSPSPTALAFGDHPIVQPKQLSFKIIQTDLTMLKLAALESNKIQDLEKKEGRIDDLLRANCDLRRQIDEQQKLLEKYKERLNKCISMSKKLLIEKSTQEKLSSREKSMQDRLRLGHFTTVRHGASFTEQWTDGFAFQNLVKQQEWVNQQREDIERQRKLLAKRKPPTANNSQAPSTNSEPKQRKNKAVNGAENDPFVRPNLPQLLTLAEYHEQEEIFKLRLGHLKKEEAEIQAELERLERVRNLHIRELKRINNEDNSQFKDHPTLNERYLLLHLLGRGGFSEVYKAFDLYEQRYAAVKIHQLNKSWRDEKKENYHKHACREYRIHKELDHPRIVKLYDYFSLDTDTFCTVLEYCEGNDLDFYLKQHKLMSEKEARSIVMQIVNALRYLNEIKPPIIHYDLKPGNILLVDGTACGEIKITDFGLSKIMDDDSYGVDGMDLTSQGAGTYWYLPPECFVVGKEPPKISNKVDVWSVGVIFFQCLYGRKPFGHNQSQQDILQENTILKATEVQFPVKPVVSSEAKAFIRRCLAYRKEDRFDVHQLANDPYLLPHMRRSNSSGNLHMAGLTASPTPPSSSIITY
Sequence of Calcium/calmodulin-dependent protein kinase type II subunit gamma (Homo sapiens) (Q13555 whole entry, the tested form may be a part): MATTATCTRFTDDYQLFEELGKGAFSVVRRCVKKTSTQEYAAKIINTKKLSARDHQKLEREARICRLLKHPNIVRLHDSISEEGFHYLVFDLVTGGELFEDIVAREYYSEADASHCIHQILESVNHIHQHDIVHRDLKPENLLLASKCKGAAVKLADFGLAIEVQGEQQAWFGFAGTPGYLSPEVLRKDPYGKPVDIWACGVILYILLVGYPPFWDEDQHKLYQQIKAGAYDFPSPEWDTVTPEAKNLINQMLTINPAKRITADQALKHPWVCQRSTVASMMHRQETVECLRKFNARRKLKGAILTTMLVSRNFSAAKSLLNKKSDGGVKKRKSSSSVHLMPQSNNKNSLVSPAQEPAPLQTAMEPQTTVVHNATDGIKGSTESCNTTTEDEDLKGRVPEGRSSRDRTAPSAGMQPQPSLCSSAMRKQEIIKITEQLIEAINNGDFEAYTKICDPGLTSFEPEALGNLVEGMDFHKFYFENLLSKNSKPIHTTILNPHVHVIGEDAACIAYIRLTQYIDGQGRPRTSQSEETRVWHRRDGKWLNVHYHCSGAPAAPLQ

Regarding `C[C@@H](c1ccccc1)n1nnc2cnc3ccc(-c4cnc5[nH]ccc5c4)cc3c21`, the outcome in [1] was Active. Moreover, the Activity in assay [2] amounted to 80%; in assay [3], 71%; in [5], 89%; in assay [6] it was 104%; in assay [7], 73%; in assay [8] it was 80%. Further, the Activity in assay [9] came to 73%; in assay [10], 11%; in [11], 8%; in assay [12] it was 72%; in [13], 93%; in assay [14], 86%. In addition, the Activity in [15] is 82%; in assay [16], 13%; in assay [17], 99%; in assay [18] it was 105%; in [19], 110%; in [20], 61%. In assay [21], the Activity came to 72%. Moreover, the IC50 in assay [4] was greater than 10 µM.
